High-throughput results deposited in PubChem BioAssay by Broad Institute.
GSIS activator – GLuc luminescence reporter in INS-1E cells, primary screen for activators of glucose-dependent secretion of insulin | INS-1E GLuc reporter insulin secretion, 2-3 h | activation, % at 16.6 µM | 0.61% of 370,000 active | AID 743287, 2014;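 active = lowest replicate activation of at least 40%, so every replicate reaches that level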;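 note: 0% = median of neutral control wells and 100% = median of IBMX positive control wells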
DENV2 CPE rescue – inhibitors of DENV2 cytopathic effect, primary screen, cell-based, plate reader, single concentration; DENV2-infected cells, cytopathic effect rescue; CPE inhibition, % at 9.99 µM; 1.7% of 350,000 active; AID 651640, 2012; in the data active = CPE inhibition above about 20%, passing the limit was not always enough; inconclusive = no clear call, values can overlap the other calls; tested in BHK-21 cells;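 note: 0% = median of neutral control wells and 100% = median of positive control wells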
miR122 inh – miR-122 Renilla sensor signal increase in Huh7, primary screen, miR-122 inhibitor project, cell-based, single point, plate reader; Huh7 miR-122 Renilla luciferase sensor, 48 h; neutral wells = 0, positive control = 100; activation (reporter increase), % at 12.5 µM; 0.3% of 340,000 active; AID 602342, 2012;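 active = mean replicate activation score at least 90 and every replicate individually at or above 90; inconclusive = only one of the two criteria met; inactive = neither criterion met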;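 note: higher luciferase means less miR-122 activity so hits act as miR-122 inhibitors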
E-selectin induc – E-selectin induction in HUVECs, primary screen, imaging, HUVEC, immunofluorescence imaging, single point; P16581; normalized: neutral wells 0, TNF-alpha wells 100; activation, % at 7.58 µM; 0.37% of 260,000 active; AID 686992, 2013;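 active = mean E-selectin-positive cell signal at least 10% of the positive control, reached in at least 60% of replicates, without over 20% cell loss; inconclusive = no rule given, readout overlaps actives, possibly toxicity-flagged; inactive = the rest, including those meeting only one limit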
Target sequence (P16581 whole entry, looked up): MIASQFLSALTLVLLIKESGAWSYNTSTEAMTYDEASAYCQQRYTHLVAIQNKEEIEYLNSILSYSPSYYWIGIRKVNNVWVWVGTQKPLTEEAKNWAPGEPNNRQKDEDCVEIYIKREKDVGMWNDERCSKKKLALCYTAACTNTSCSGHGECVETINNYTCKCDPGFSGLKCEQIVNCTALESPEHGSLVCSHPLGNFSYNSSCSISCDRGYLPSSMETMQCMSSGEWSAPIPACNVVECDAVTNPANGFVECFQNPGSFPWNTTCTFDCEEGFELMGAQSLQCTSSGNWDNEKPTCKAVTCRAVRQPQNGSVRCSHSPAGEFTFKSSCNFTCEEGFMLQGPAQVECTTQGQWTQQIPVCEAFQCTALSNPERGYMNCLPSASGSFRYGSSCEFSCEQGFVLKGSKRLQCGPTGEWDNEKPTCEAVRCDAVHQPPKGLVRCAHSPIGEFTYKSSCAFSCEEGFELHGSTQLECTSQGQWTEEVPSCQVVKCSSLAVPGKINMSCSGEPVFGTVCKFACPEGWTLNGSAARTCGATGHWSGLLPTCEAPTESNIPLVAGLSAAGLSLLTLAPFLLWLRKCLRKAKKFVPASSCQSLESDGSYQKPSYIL
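Read-out: % PE-positive cells | Test system: HUVEC | Doses: One compound dose added by pin transfer | Buffer or medium: EGM-2 over gelatin coat | Signal: Immunofluorescence imaging | Benchmarks: TNF-alpha, DMSO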
ERAP1 inh – human ERAP1 aminopeptidase inhibitors, primary screen, biochemical, single point, plate reader; Endoplasmic reticulum aminopeptidase 1 (Homo sapiens), Q9NZ08; 0.15% of 340,000 active; AID 652197, 2013; recombinant ERAP1, Leu-AMC fluorescence, 60 min; inhibition, % at 10.7 µM;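 active = mean replicate inhibition of at least 30%, or all replicates individually reaching that 30% level; inactive = mean below 30% and not every replicate reaching it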;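 note: 0% = neutral control wells and 100% = L-leucinethiol positive control wells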
CFTR F508del cor – F508del CFTR correction, initial screen, CFBE line, single point; CFBE cells, YFP halide quenching; stimulated with forskolin plus potentiator P3; % fluorescence drop versus neutral controls; activity (quench increase), % at 7.58 µM; 0.36% of 350,000 active;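 active = mean added fluorescence quench of at least 8% versus neutral control, with both replicates also reaching 8%; inconclusive = only one of the mean or replicate conditions met; inactive = mean below 8% and not both replicates reaching 8%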;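 note: cells transiently co-express mutant CFTR-F508del with the halide-sensitive YFP; corrector assay measuring rescue of mutant channel to the surface after 24 h compound exposure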
The depositor's hits bear a star; ? = inconclusive; / = no result given; ! = not active in a repeat; [ ] = another dose, or the depositor's remark. In the library only some 2.6% were active in any assay of this set; here they are far more common.

SMILES | GSIS activator | DENV2 CPE rescue | miR122 inh | E-selectin induc | ERAP1 inh | CFTR F508del cor
COc1ccc(N2CCN(CC(=O)Nc3ncc(C)s3)CC2)cc1 | -2 | -2 | / | 0 | -1 | -1
Cc1cccc(-c2ccc([C@H]3[C@@H](CO)N4CCCCN(C(=O)c5ccncc5)C[C@H]34)cc2)c1 | 4 | 20* | 25[16.7 µM] | 0 | 1 | -1
COc1ccc2c(c1OC)C(=O)N1c3ccccc3COC21 (stereo not drawn) | / | / | -8 | / | / | /
O=C(NCCOc1ccccc1)C1CCC(=O)N(CCCN2CCOCC2)C1 (stereo not drawn) | 13 | -5 | -8 | 0 | -1 | -3
CCC(C)Sc1cccc(-c2nc3cnccn3c2NC2CCCCC2)c1 (stereo not drawn) | 170* | / | 14 | 5 | -7 | -2
O=C(C[C@@H]1CC[C@@H]2[C@H](COC[C@H](O)CN2C(=O)Nc2cccc(F)c2)O1)NCc1ccccc1Cl | -12 | 4 | -2[16.7 µM] | 0 | 4 | -1
COc1ccc(NC(=O)N(C)C[C@@H]2Oc3ccc(NC(=O)c4ccncc4)cc3CC(=O)N([C@@H](C)CO)C[C@H]2C)cc1 | -2 | 15 | -4[16.7 µM] | 72* | / | -1
O=C(C[C@H]1CC[C@@H]2[C@H](COC[C@@H](O)CN2S(=O)(=O)c2cccc(Cl)c2)O1)N1CCOCC1 | 8 | 12 | 7[16.7 µM] | 0 | -2 | 0
COCCNS(=O)(=O)c1ccc2c3c(cccc13)C(=O)N2C | 0 | -3 | 33 | / | 2 | 1
COC(=O)C[C@@H]1OC[C@H](Cc2ccccc2)N1S(=O)(=O)c1ccc(C)cc1 | -27 | 21* | / | 0 | 1 | -3
O=C(C[C@@H]1C[C@H]2c3cc(NC(=O)CC4CC4)ccc3O[C@H]2[C@H](CO)O1)NCc1cccc(F)c1 | 0 | -4 | 27[16.7 µM] | 0 | 3 | 9.0*
C[C@H](CO)N1C[C@H](C)[C@@H](CN(C)Cc2ccccc2)OCCCC[C@H](C)Oc2ccc(NC(=O)C3CCCCC3)cc2C1=O | -13 | -2 | 6[16.7 µM] | 0 | -3 | 2
C[C@@H]1CCCCO[C@@H](CN(C)C(=O)C2CCCCC2)[C@H](C)CN([C@@H](C)CO)C(=O)c2cc(NC(=O)Nc3ccc(F)cc3)ccc2O1 | -6 | 25* | -18[16.7 µM] | 0 | 1 | 0
C[C@@H]1CN([C@H](C)CO)C(=O)CCCn2cc(nn2)CO[C@H]1CN(C)S(=O)(=O)c1cccs1 | 41*! | -5 | 19[16.7 µM] | 0 | -3 | -1
CC(C)C[C@@H](CO)N1CCN(Cc2cccc(C#N)c2)CCC1=O | -7 | 20* | -1 | 0 | / | 3
Cc1ccc([C@@H]2[C@@H]3C(=O)N(C)C(=O)[C@@H]3[C@]3(C)C(=O)N(Cc4ccc(-c5ccccc5)cc4)CC(=O)N23)o1 | / | 92* | -2 | 0 | -7 | -1
C[C@H]1CN([C@@H](C)CO)S(=O)(=O)c2ccc(C3=CCCC3)cc2O[C@H]1CN(C)C(=O)c1ccccn1 | 21 | 6 | 3[16.7 µM] | 0 | -4 | 2
COc1cccc(CNC(=O)c2cc3c(c(-c4cccc(-c5ccncc5)c4)n2)[C@@H](CCO)N([S@](=O)C(C)(C)C)C3)c1 | -2 | -7 | / | 0 | 0 | 0
COCC(=O)Nc1ccc2c(c1)[C@H]1C[C@H](CC(=O)NCc3ccccc3)O[C@@H](CO)[C@H]1O2 | -6 | 21* | 2[16.7 µM] | 0 | 1 | -3
CCC(=O)N1CCCCN2[C@@H](CO)[C@H](c3ccc(-c4ccc(F)cc4)cc3)[C@@H]2C1 | 0 | 25* | -2[16.7 µM] | 0 | 1 | 3
O=C(c1ccco1)N1CCN(C(=O)c2ccc(-c3cccc(C(F)(F)F)c3)o2)CC1 | -8 | 101* | / | / | -5 | 0
C[C@H]1CN([C@@H](C)CO)C(=O)c2cc(NC(=O)CCC(F)(F)F)ccc2O[C@@H]1CN(C)Cc1ccc(C(F)(F)F)cc1 | -19 | 4 | 0[16.7 µM] | 38* | 1 | -2
COc1cccc(C(=O)c2c[nH]c(C(=O)NCCCN3CCOCC3)c2)c1 | 0 | -2 | / | 2 | 5 | 15*
Cc1ccc(S(=O)(=O)Nc2c(C)ccc3nsnc23)cc1 | / | / | 138* | / | / | /
COc1ccc(NC(=O)N(C)C[C@H]2OCCCC[C@H](C)Oc3ccc(NC(=O)Nc4ccc5c(c4)OCO5)cc3C(=O)N([C@@H](C)CO)C[C@H]2C)cc1 | 9 | 2 | / | 0 | 3 | -3
SMILES | GSIS activator | DENV2 CPE rescue | miR122 inh | E-selectin induc | ERAP1 inh | CFTR F508del cor
Cc1nn(-c2ccccc2)c2c1C(O)CC(C)(C)C2 (stereo not drawn) | 67* | 16 | 8 | / | 3 | -3
CNC[C@@H]1Oc2cc(C#CCN(C)C)ccc2S(=O)(=O)N([C@H](C)CO)C[C@H]1C | 7 | 0 | -9[16.7 µM] | 0 | 2 | -1
COc1ccc(S(=O)(=O)N(C)C[C@H]2OCCCC[C@H](C)Oc3ccc(NC(=O)Nc4cccc5ccccc45)cc3C(=O)N([C@@H](C)CO)C[C@@H]2C)cc1 | 8 | 2 | -4[16.7 µM] | 1 | -6 | -1
C[C@H](CO)N1C[C@H](C)[C@H](CN(C)Cc2ccc(C(=O)O)cc2)Oc2ccc(NC(=O)Cc3ccccc3)cc2C1=O | -4 | -3 | 3[16.7 µM] | 0 | 1 | -3
COc1ccc(CN(C(=O)c2ccc(-c3ccccc3)[nH]2)C(C(=O)NCC2CCCO2)c2ccc(C)o2)cc1 (stereo not drawn) | / | / | 230* | / | / | /
COc1cc(C(=O)c2cocc2C(=O)c2ccc3c(c2)OCO3)cc(OC)c1OC | 4 | -1 | 18 | / | 0 | 13*
O=C(c1ccco1)N1CCN(C(=O)C2CC2)CC1 | 10 | -9 | -13 | 37* | 2 | 3
C/C=C/c1ccc([C@H]2[C@@H](CO)N[C@@H]2CNC(=O)Cc2ccccc2)cc1 | -7 | -8 | / | 0 | -1 | 4
CCCNC(=O)N1CC2(CCN(CC3CCOCC3)CC2)c2c(n(C)c3cc(OC)ccc23)[C@@H]1CO | 14 | 12 | / | 0 | / | 1
CO[C@H]1CN(C)C(=O)c2cc(NC(C)=O)ccc2OC[C@@H](C)N(Cc2cccnc2)C[C@@H]1C | -3 | / | -7[16.7 µM] | 0 | / | 2
C/C=C/c1ccc([C@H]2[C@@H](CO)N(C(=O)NCCC)[C@@H]2CNC(=O)C2CCC2)cc1 | -8 | -11 | 21[16.7 µM] | 0 | / | -2
CO/N=C\CC(=O)Nc1ccc(Cl)cc1Cl | -8 | 3 | / | / | 0 | 11*
CCC(=O)N1[C@@H]2c3ccc(/C=C/c4ccccc4)c(=O)n3C[C@@H]2[C@@H](CO)[C@@H]1C(=O)OC | 3 | -2 | 5[16.7 µM] | 0 | 1 | -3
CN(c1ccc(C(=O)NCC2CCCO2)cc1)S(C)(=O)=O (stereo not drawn) | -4 | / | -1 | / | 13 | 2
CC(N)c1csc(Nc2ccc(C(=O)NCCCO)cn2)n1 (stereo not drawn) | 8 | 30* | 0 | 0 | 5 | -4
COc1cccc(-c2ccc([C@@H]3[C@@H](CO)N4CCCCN(S(=O)(=O)c5cccs5)C[C@@H]34)cc2)c1 | 13 | 12 | -4[16.7 µM] | -1 | -1 | 2
